Results from ChEMBL document CHEMBL4000256, “Light-Regulated NO Release as a Novel Strategy To Overcome Doxorubicin Multidrug Resistance” (ACS Med Chem Lett, 2017).
Active and inactive are the calls of the source. The rule behind the calls is not given here.

Legend:
[1] = Induction of NO release in pH 7.4 PBS irradiated with 7 mW/cm2 light at 10 uM after 0.5 hrs in presence of calf thymus DNA by amperometric detection assay
In short: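 NO release recorded during alternating light (λexc 405 nm) and dark cycles. Solution at 10 μM in PBS (pH 7.4, 10 mM, 3% DMSO), with or without 18 μM ct-DNA.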

[2] = Stability of the compound in pH 7.4 PBS at 100 uM incubated under dark condition for >0.5 hrs; type: physicochemical; settings: buffer, pH 7.4, 0.5 h
[3] = Solubility of the compound in PBS with 3% DMSO; type: physicochemical; settings: buffer
[4] = Stability in pH 7.4 PBS irradiated with 7 mW/cm2 light assessed as bleaching in NOP1 band at 10 uM up to 60 mins in presence of calf thymus DNA by absorption spectrum method; type: physicochemical; settings: buffer, pH 7.4, 1 h
In short: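 Absorption spectra recorded after 0, 30, 40, 50 and 60 min irradiation at λexc 405 nm. Solution at 10 μM with 18 μM ct-DNA in PBS (pH 7.4, 10 mM, 3% DMSO).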

[5] = molecular target: T1, Broad substrate specificity ATP-binding cassette transporter ABCG2 (Homo sapiens, UniProt Q9UNQ0); assay: Inhibition of BCRP in 7 mW/cm'2 irradiated human M14 cells assessed as nitration of tyrosine in BCRP at 5 uM measured after 20 mins in presence of doxorubicin by immunoblotting
T1 sequence (Q9UNQ0 whole entry): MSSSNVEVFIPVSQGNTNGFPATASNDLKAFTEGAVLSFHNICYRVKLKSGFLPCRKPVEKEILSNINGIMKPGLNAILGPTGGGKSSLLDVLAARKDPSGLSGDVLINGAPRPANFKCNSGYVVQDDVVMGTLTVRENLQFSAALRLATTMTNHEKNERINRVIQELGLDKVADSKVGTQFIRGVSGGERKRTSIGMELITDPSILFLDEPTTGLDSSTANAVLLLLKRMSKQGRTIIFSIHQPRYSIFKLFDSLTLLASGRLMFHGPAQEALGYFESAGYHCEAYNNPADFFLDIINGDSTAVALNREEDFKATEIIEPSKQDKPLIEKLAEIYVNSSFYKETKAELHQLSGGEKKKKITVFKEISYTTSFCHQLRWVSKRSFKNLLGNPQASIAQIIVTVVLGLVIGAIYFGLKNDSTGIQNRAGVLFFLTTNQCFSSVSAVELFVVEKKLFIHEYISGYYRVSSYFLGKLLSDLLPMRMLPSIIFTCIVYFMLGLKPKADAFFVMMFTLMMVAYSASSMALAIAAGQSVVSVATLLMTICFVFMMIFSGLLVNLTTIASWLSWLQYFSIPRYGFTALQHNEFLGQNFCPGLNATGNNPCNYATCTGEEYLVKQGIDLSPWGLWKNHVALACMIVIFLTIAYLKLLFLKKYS
In short: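 M14 melanoma cells held 20 min at room temperature in PBS under 400 nm light (7 mW/cm2) with 5 μM compound, alone or with equimolar doxorubicin. Nitrated ABC transporters (Pgp, MRP1, MRP4, BCRP) detected by immunoblot.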

[6] = molecular target: T1, Broad substrate specificity ATP-binding cassette transporter ABCG2; assay: Inhibition of BCRP in 7 mW/cm'2 irradiated human M14 cells assessed as reduction in ATPase activity at 5 uM measured after 20 mins in presence of doxorubicin by immunoblotting
In short: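 M14 melanoma cells held 20 min at room temperature in PBS under 400 nm light (7 mW/cm2) with 5 μM compound, alone or with equimolar doxorubicin. Transporter ATPase activity then measured; n = 3.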

[7] = system: Fibroblast; assay: Cytotoxicity against 7 mW/cm'2 irradiated human fibroblasts at 5 uM coadministered with DOX measured after 20 mins by spectrophotometric method; type: cell-based
In short: (§1)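 Cells (M14 melanoma, human fibroblasts or rat H9c2 cardiomyocytes) kept 20 min at room temperature in PBS under 400 nm light (7 mW/cm2), alone or with 5 μM compound, given alone or with equimolar 5 μM doxorubicin. Damage read as extracellular LDH release. Triplicate measurements, n = 3.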

[8] = system: M14; assay: Cytotoxicity against 7 mW/cm'2 irradiated human M14 cells assessed as increase in LDH release at 5 uM measured after 20 mins by spectrophotometric method; type: functional, cell-based; in short: as §1
[9] = system: M14; assay: Cytotoxicity against 7 mW/cm'2 irradiated human M14 cells assessed as increase in LDH release at 5 uM coadministered with DOX measured after 20 mins by spectrophotometric method; type: functional, cell-based; in short: as §1

| Compound | Activity [1] | Stability [2] | solubility [3] | Stability [4] | inhibition (INH) [5] | inhibition (INH) [6] | Activity [7] | Activity [8] | Activity [9] |
| --- | --- | --- | --- | --- | --- | --- | --- | --- | --- |
| COc1cccc2c1C(=O)c1c(O)c3c(c(O)c1C2=O)C[C@@](O)(C(=O)COC(=O)c1ccc(C(=O)NCCCNc2ccc([N+](=O)[O-])c(C(F)(F)F)c2)cc1)C[C@@H]3O[C@H]1C[C@H](N)[C@H](O)[C@H](C)O1.Cl | Active | Stable | Soluble | Stable |  |  |  |  |  |
| NCCCNc1ccc([N+](=O)[O-])c(C(F)(F)F)c1 |  |  |  |  | Active | Active | Non-Toxic | inactive | Active |
